Measurements collected from several papers.
Compare with care: the assays were run in different laboratories.
DPP4: Dipeptidyl peptidase 4 (DPP4, Homo sapiens, UniProt P27487)
ENAH: Protein enabled homolog (ENAH, UniProt Q8N8S7)
SRC: Proto-oncogene tyrosine-protein kinase Src (SRC, Homo sapiens, UniProt P12931)

CC(C)[C@H](N)C(=O)N1CCC[C@H]1C(=O)N[C@H](C(=O)N1CCC[C@H]1C(=O)N[C@@H](Cc1c[nH]c2ccccc12)C(=O)O)C(C)C  IC50 (DPP4; enzyme activity, inhibitor, absorbance; pH 8): 92.1 µM
CC[C@H]1NC(=O)[C@@H]2CSC(=N2)[C@H](Cc2ccccc2)N(C)C(=O)[C@@H]2CCCN2C(=O)[C@H](C(C)C)N(C)C(=O)[C@H](Cc2ccccc2)OC(=O)[C@H](C)[C@@H](C)NC(=O)[C@@H]([C@@H](C)O)NC(=O)[C@@H](CC(C)C)N(C)C(=O)[C@@H]2CSC1=N2  IC50 (DPP4; enzyme activity, inhibitor): 245 µM
CC(=O)N[C@@H](CO)C(=O)N[C@@H](Cc1ccccc1)C(=O)N[C@@H](CCC(=O)O)C(=O)N[C@@H](Cc1ccccc1Cl)C(=O)N1CCC[C@H]1C(=O)N1CCC[C@H]1C(=O)N1CCC[C@H]1C(=O)N1CCC[C@H]1C(=O)N[C@H](C(=O)N[C@@H](CCC(=O)O)C(=O)N[C@@H](CC(=O)O)C(=O)N[C@@H](CCC(=O)O)C(=O)N[C@@H](CC(C)C)C(N)=O)[C@@H](C)O  Kd (ENAH; binding, fluorescence): 0.79 µM
Cn1cc(-c2cc(F)cc(N3CCn4c(cc5c4CCCC5)C3=O)c2CO)cc(Nc2ccc(N3CCN(C4COC4)CC3)cn2)c1=O  Ki (SRC; enzyme activity, inhibitor, FRET): 0.254 µM
CC(C)[C@H](N)C(=O)N1CCC[C@H]1C(=O)N[C@H](C(=O)N1CCC[C@H]1C(=O)N[C@@H](CC(N)=O)C(=O)O)C(C)C  IC50 (DPP4; enzyme activity, inhibitor, absorbance; pH 8): 88.7 µM
CC(=O)N[C@@H](Cc1ccccc1Cl)C(=O)N1CCC[C@H]1C(=O)N1CCC[C@H]1C(=O)N1CCC[C@H]1C(=O)N1CCC[C@H]1C(=O)N[C@H](C(=O)N[C@@H](CCC(=O)O)C(=O)N[C@@H](CC(=O)O)C(=O)N[C@@H](CCC(=O)O)C(=O)N[C@@H](CC(C)C)C(N)=O)[C@@H](C)O  Kd (ENAH; binding, fluorescence): 1.25 µM
CC(C)[C@H](N)C(=O)N1CCC[C@H]1C(=O)N[C@H](C(=O)N1CCC[C@H]1C(=O)N[C@@H](CCCNC(=N)N)C(=O)O)C(C)C  IC50 (DPP4; enzyme activity, inhibitor, absorbance; pH 8): 118 µM
c1ccc(Nc2cccc3ccccc23)cc1  Kd (lush (Drosophila melanogaster, UniProt O02372); binding): 0.65 µM
Cn1cc(-c2cccc(N3CCc4c(sc5c4CC(C)(C)C5)C3=O)c2CO)cc(Nc2ccncn2)c1=O  Ki (SRC; enzyme activity, inhibitor, FRET): > 3.33 µM
CC(=O)N[C@@H](Cc1ccccc1Cl)C(=O)N1CCC[C@H]1C(=O)N1CCC[C@H]1C(=O)N1CCC[C@H]1C(=O)N1CCC[C@H]1C(=O)O  Kd (ENAH; binding, fluorescence): 9.9 µM
CC(C)[C@H](N)C(=O)N1CCC[C@H]1C(=O)N[C@H](C(=O)N1CCC[C@H]1C(=O)N[C@@H](CCC(=O)O)C(=O)O)C(C)C  IC50 (DPP4; enzyme activity, inhibitor, absorbance; pH 8): 83.4 µM
CC(=O)P(=O)(O)OCCc1cn([C@H](Cc2ccccc2)C(=O)O)nn1  Ki (1-deoxy-D-xylulose-5-phosphate synthase (dxs, Escherichia coli, UniProt P77488); enzyme activity, inhibitor; with preincubation): 0.09 µM
NC(=S)c1cn(C2OC(CO)C(O)C2O)c2ncnc(N)c12 (stereo not drawn)  Kd (Activin receptor type-1 (ACVR1, Homo sapiens, UniProt Q04771); thermal stability, DSF): < 1 µM
CC(=O)N[C@@H](Cc1ccccc1Cl)C(=O)N1CCC[C@H]1C(=O)N1CCC[C@H]1C(=O)N1CCC[C@H]1C(=O)N1CCC[C@H]1C(=O)N[C@H](C(=O)N[C@@H](CCC(=O)O)C(=O)N[C@@H](CC(=O)O)C(=O)N[C@@H](CC(=O)O)C(=O)N[C@@H](CC(C)C)C(N)=O)[C@@H](C)O  Kd (ENAH; binding, fluorescence): 3.8 µM
O=C1C=CC(=O)N1CCCCCCCCCCCCCCCCCCN1CCCCC1  Ki (Acetylcholinesterase (ACHE, Homo sapiens, UniProt P22303); enzyme activity, inhibitor): 20.4 µM
